Assay results from ChEMBL document CHEMBL5550118, “Human mitochondrial glutathione transferases: Kinetic parameters and accommodation of a mitochondria-targeting group in substrates” (Bioorg Med Chem, 2024).

Assays:
[1] = GSH reactivity in […] at 30 degreeC assessed as second-order reaction rate constant; assay type: ADME; conditions: buffer
[2] = substrate: O=[N+]([O-])c1cc([N+](=O)[O-])c(NCCCC[P+](c2ccccc2)(c2ccccc2)c2ccccc2)cc1Cl; test: (§1) Substrate activity at N-terminal His6 tagged human GSTK1-1 expressed in Escherichia coli BL21(DE3) assessed as Kcat/Km at pH 8 at 30 degreeC by Michaelis-Menten analysis
Summary of the method: (§2)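 His6/TEV-tagged human GST was expressed in E. coli BL21(DE3) and purified on Ni-NTA. Assays used 0.1 M HEPES-HCl, pH 8, 30 °C. One substrate was varied: CDNB or chloronitrobenzene derivatives (derivatives 0.0625–2 mM) with 10 mM GSH, or GSH with 1 mM CDNB. Initial conjugate-formation rates were read at substrate-specific wavelengths, in triplicate. Triplicate background rates were subtracted. Enzyme amount was adjusted as needed. Fit by Michaelis–Menten non-linear regression or Lineweaver–Burk.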

[3] = substrate: O=[N+]([O-])c1ccc(Cl)c([N+](=O)[O-])c1; test: as §1; summary of the method: as §2
[4] = substrate: O=[N+]([O-])c1ccc(Cl)c([N+](=O)[O-])c1; test: Substrate activity at N-terminal His6 tagged human GSTK1-1 expressed in Escherichia coli BL21(DE3) assessed as Km at pH 8 at 30 degreeC by Michaelis-Menten analysis; summary of the method: as §2
[5] = substrate: COC(=O)c1cc([N+](=O)O)ccc1Cl; test: Substrate activity at N-terminal His6 tagged human GSTK1-1 expressed in Escherichia coli BL21(DE3) assessed as catalytic constant at pH 8 at 30 degreeC by Lineweaver-Burk plot analysis
Summary of the method: (§3)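 N-terminal His6/TEV-tagged enzyme was expressed in E. coli BL21(DE3) by IPTG induction at 15 °C and purified on Ni-NTA. Assays used 0.1 M HEPES-HCl pH 8, 30°C, with GSH fixed at 10 mM and substrate varied from 0.0625 to 2 mM. Conjugate formation was read by UV absorbance, and initial rates were measured in triplicate after subtracting the background rate. Constants came from a double-reciprocal Lineweaver-Burk fit.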

[6] = substrate: O=[N+]([O-])c1ccc(Cl)c([N+](=O)[O-])c1; test: Substrate activity at N-terminal His6 tagged human GSTK1-1 expressed in Escherichia coli BL21(DE3) assessed as catalytic constant at pH 8 at 30 degreeC by Michaelis-Menten analysis; summary of the method: as §2
[7] = substrate: COC(=O)c1ccc(Cl)c([N+](=O)[O-])c1; test: (§4) Substrate activity at N-terminal His6 tagged human GSTK1-1 expressed in Escherichia coli BL21(DE3) assessed as Kcat/Km at pH 8 at 30 degreeC by Lineweaver-Burk plot analysis; summary of the method: as §3
[8] = substrate: COC(=O)c1cc([N+](=O)O)ccc1Cl; test: as §4; summary of the method: as §3
[9] = substrate: O=[N+]([O-])c1ccc(Cl)c([N+](=O)[O-])c1; test: Substrate activity at N-terminal His6 tagged human GSTA4-4 expressed in Escherichia coli BL21(DE3) assessed as Km at pH 8 at 30 degreeC by Michaelis-Menten analysis; summary of the method: as §2
[10] = substrate: COC(=O)c1cc([N+](=O)O)ccc1Cl; test: Substrate activity at N-terminal His6 tagged human GSTA4-4 expressed in Escherichia coli BL21(DE3) assessed as catalytic constant at pH 8 at 30 degreeC by Lineweaver-Burk plot analysis; summary of the method: as §3
[11] = substrate: O=[N+]([O-])c1ccc(Cl)c([N+](=O)[O-])c1; test: Substrate activity at N-terminal His6 tagged human GSTA4-4 expressed in Escherichia coli BL21(DE3) assessed as Kcat/Km at pH 6.5 at 30 degreeC by Michaelis-Menten analysis
Summary of the method: (§5)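 N-terminal His6/TEV-tagged human enzyme, expressed in E. coli BL21(DE3) and Ni-NTA purified. Run in 0.1 M sodium phosphate, pH 6.5, 30 °C. CDNB was varied with GSH fixed at 10 mM, or GSH was varied with CDNB fixed at 1 mM (GSH constants apparent). Conjugate formation read at 340 nm as initial rates over ≥1 min, in triplicate. A single background rate was subtracted, then fitted to Michaelis–Menten by non-linear regression.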

[12] = substrate: O=[N+]([O-])c1ccc(Cl)c([N+](=O)[O-])c1; test: Substrate activity at N-terminal His6 tagged human GSTA4-4 expressed in Escherichia coli BL21(DE3) assessed as Km at pH 6.5 at 30 degreeC by Michaelis-Menten analysis; summary of the method: as §5
[13] = substrate: O=[N+]([O-])c1ccc(Cl)c([N+](=O)[O-])c1; test: Substrate activity at N-terminal His6 tagged human GSTA4-4 expressed in Escherichia coli BL21(DE3) assessed as catalytic constant at pH 6.5 at 30 degreeC by Michaelis-Menten analysis; summary of the method: as §5
[14] = substrate: O=[N+]([O-])c1ccc(Cl)c([N+](=O)[O-])c1; test: Substrate activity at N-terminal His6 tagged human GSTA4-4 expressed in Escherichia coli BL21(DE3) assessed as catalytic constant at pH 8 at 30 degreeC by Michaelis-Menten analysis; summary of the method: as §2
[15] = substrate: COC(=O)c1ccc(Cl)c([N+](=O)[O-])c1; test: (§6) Substrate activity at N-terminal His6 tagged human GSTA4-4 expressed in Escherichia coli BL21(DE3) assessed as Kcat/Km at pH 8 at 30 degreeC by Lineweaver-Burk plot analysis; summary of the method: as §3
[16] = substrate: O=C(NCCCCC[P+](c1ccccc1)(c1ccccc1)c1ccccc1)c1ccc(Cl)c([N+](=O)[O-])c1; test: as §6; summary of the method: as §3
[17] = substrate: COC(=O)c1cc([N+](=O)O)ccc1Cl; test: as §6; summary of the method: as §3
[18] = substrate: O=[N+]([O-])c1cc([N+](=O)[O-])c(NCCCC[P+](c2ccccc2)(c2ccccc2)c2ccccc2)cc1Cl; test: (§7) Substrate activity at N-terminal His6 tagged human GSTA4-4 expressed in Escherichia coli BL21(DE3) assessed as Kcat/Km at pH 8 at 30 degreeC by Michaelis-Menten analysis; summary of the method: as §2
[19] = substrate: O=[N+]([O-])c1ccc(Cl)c([N+](=O)[O-])c1; test: as §7; summary of the method: as §2
[20] = substrate: O=[N+]([O-])c1ccc(Cl)c([N+](=O)[O-])c1; test: Substrate activity at N-terminal His6 tagged human GSTA1-1 expressed in Escherichia coli BL21(DE3) assessed as Km at pH 6.5 at 30 degreeC by Michaelis-Menten analysis; summary of the method: as §5
[21] = substrate: COC(=O)c1ccc(Cl)c([N+](=O)[O-])c1; test: (§8) Substrate activity at N-terminal His6 tagged human GSTA1-1 expressed in Escherichia coli BL21(DE3) assessed as Kcat/Km at pH 8 at 30 degreeC by Lineweaver-Burk plot analysis; summary of the method: as §3
[22] = substrate: O=C(NCCCCC[P+](c1ccccc1)(c1ccccc1)c1ccccc1)c1cc([N+](=O)O)ccc1Cl; test: as §8; summary of the method: as §3
[23] = substrate: O=C(NCCCCC[P+](c1ccccc1)(c1ccccc1)c1ccccc1)c1ccc(Cl)c([N+](=O)[O-])c1; test: as §8; summary of the method: as §3
[24] = substrate: COC(=O)c1cc([N+](=O)O)ccc1Cl; test: as §8; summary of the method: as §3
[25] = substrate: O=C(NCCCCC[P+](c1ccccc1)(c1ccccc1)c1ccccc1)c1cc([N+](=O)O)ccc1Cl; test: Substrate activity at N-terminal His6 tagged human GSTA1-1 expressed in Escherichia coli BL21(DE3) assessed as catalytic constant at pH 8 at 30 degreeC by Lineweaver-Burk plot analysis
Summary of the method: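 Assayed in 0.1 M HEPES-HCl pH 8 at 30°C. GSH fixed at 10 mM and chloronitrobenzene substrate varied 0.0625–2 mM. Initial rate of GS-conjugate formation read by UV absorbance at a substrate-specific wavelength. Background chemical rate (triplicate) subtracted. Triplicate rates, kcat from best-line fit of double-reciprocal plot.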

[26] = substrate: O=[N+]([O-])c1cc([N+](=O)[O-])c(NCCCC[P+](c2ccccc2)(c2ccccc2)c2ccccc2)cc1Cl; test: (§9) Substrate activity at N-terminal His6 tagged human GSTA1-1 expressed in Escherichia coli BL21(DE3) assessed as Kcat/Km at pH 8 at 30 degreeC by Michaelis-Menten analysis; summary of the method: as §2
[27] = substrate: O=[N+]([O-])c1ccc(Cl)c([N+](=O)[O-])c1; test: as §9; summary of the method: as §2
[28] = substrate: O=[N+]([O-])c1ccc(Cl)c([N+](=O)[O-])c1; test: Substrate activity at N-terminal His6 tagged human GSTA1-1 expressed in Escherichia coli BL21(DE3) assessed as Km at pH 8 at 30 degreeC by Michaelis-Menten analysis; summary of the method: as §2
[29] = substrate: O=[N+]([O-])c1ccc(Cl)c([N+](=O)[O-])c1; test: Substrate activity at N-terminal His6 tagged human GSTA1-1 expressed in Escherichia coli BL21(DE3) assessed as Kcat/Km at pH 6.5 at 30 degreeC by Michaelis-Menten analysis; summary of the method: as §5
[30] = substrate: O=[N+]([O-])c1ccc(Cl)c([N+](=O)[O-])c1; test: Substrate activity at N-terminal His6 tagged human GSTA1-1 expressed in Escherichia coli BL21(DE3) assessed as catalytic constant at pH 6.5 at 30 degreeC by Michaelis-Menten analysis; summary of the method: as §5
[31] = substrate: O=[N+]([O-])c1ccc(Cl)c([N+](=O)[O-])c1; test: Substrate activity at N-terminal His6 tagged human GSTA1-1 expressed in Escherichia coli BL21(DE3) assessed as catalytic constant at pH 8 at 30 degreeC by Michaelis-Menten analysis; summary of the method: as §2

In the case of COC(=O)c1ccc(Cl)c([N+](=O)[O-])c1, the K [1] is reported as 2.92 10^-6/mM/s.

With O=[N+]([O-])c1cc([N+](=O)[O-])c(NCCCC[P+](c2ccccc2)(c2ccccc2)c2ccccc2)cc1Cl the K [1] was 1.5 10^-5/mM/s.

With O=[N+]([O-])c1ccc(Cl)c([N+](=O)[O-])c1 [DINITROCHLOROBENZENE] the K [1] was 5.05 10^-5/mM/s.

B1: Glutathione S-transferase kappa 1 (Homo sapiens), Q9Y2Q3 (protein)
chain: MGPLPRTVELFYDVLSPYSWLGFEILCRYQNIWNINLQLRPSLITGIMKDSGNKPPGLLPRKGLYMANDLKLLRHHLQIPIHFPKDFLSVMLEKGSLSAMRFLTAVNLEHPEMLEKASRELWMRVWSRNEDITEPQSILAAAEKAGMSAEQAQGLLEKIATPKVKNQLKETTEAACRYGAFGLPITVAHVDGQTHMLFGSDRMELLAHLLGEKWMGPIPPAVNARL
With B1 the kcat/Km [2] was 287 M⁻¹ s⁻¹, the kcat/Km [3] was 7670 M⁻¹ s⁻¹ and the Km [4] was 1900 µM. For the same molecule, the kcat [5] was 9.45 10^-2/s, the kcat [6] was 14.6 s⁻¹ and the kcat/Km [7] was 351 M⁻¹ s⁻¹. For the same molecule, the kcat/Km [8] was 6.13 10^-2/mM/s.

B2: Glutathione S-transferase A4 (Homo sapiens), O15217 (protein)
chain: MAARPKLHYPNGRGRMESVRWVLAAAGVEFDEEFLETKEQLYKLQDGNHLLFQQVPMVEIDGMKLVQTRSILHYIADKHNLFGKNLKERTLIDMYVEGTLDLLELLIMHPFLKPDDQQKEVVNMAQKAIIRYFPVFEKILRGHGQSFLVGNQLSLADVILLQTILALEEKIPNILSAFPFLQEYTVKLSNIPTIKRFLEPGSKKKPPPDEIYVRTVYNIFRP
With B2 the Km [9] was 253 µM, the kcat [10] was 5.61 10^-2/s and the kcat/Km [11] was 2930 M⁻¹ s⁻¹. For the same molecule, the Km [12] was 5200 µM, the kcat [13] was 14.9 s⁻¹ and the kcat [14] was 4.94 s⁻¹. For the same molecule, the kcat/Km [15] was 146 M⁻¹ s⁻¹, the kcat/Km [16] was 2570 M⁻¹ s⁻¹ and the kcat/Km [17] was 5.91 10^-2/mM/s. For the same molecule, the kcat/Km [18] was 32200 M⁻¹ s⁻¹ and the kcat/Km [19] was 19500 M⁻¹ s⁻¹.

B3: Glutathione S-transferase A1 (Homo sapiens), P08263 (protein)
chain: MAEKPKLHYFNARGRMESTRWLLAAAGVEFEEKFIKSAEDLDKLRNDGYLMFQQVPMVEIDGMKLVQTRAILNYIASKYNLYGKDIKERALIDMYIEGIADLGEMILLLPVCPPEEKDAKLALIKEKIKNRYFPAFEKVLKSHGQDYLVGNKLSRADIHLVELLYYVEELDSSLISSFPLLKALKTRISNLPTVKKFLQPGSPRKPPMDEKSLEEARKIFRF
For B3, the Km [20] was 492 µM, the kcat/Km [21] was 4320 M⁻¹ s⁻¹ and the kcat/Km [22] was 6.49 10^-2/mM/s. The kcat/Km [23] was 21600 M⁻¹ s⁻¹, the kcat/Km [24] was 1380 M⁻¹ s⁻¹ and the kcat [25] was 4.67 10^-2/s. It also gave a kcat/Km [26] of 101000 M⁻¹ s⁻¹, a kcat/Km [27] of 353000 M⁻¹ s⁻¹ and a Km [28] of 128 µM. The kcat/Km [29] was 71900 M⁻¹ s⁻¹, the kcat [30] was 35.4 s⁻¹ and the kcat [31] was 45.3 s⁻¹.
